Test [1] addresses T1, Pituitary adenylate cyclase-activating polypeptide type I receptor (Homo sapiens, UniProt P41586). The experiment in a line: Displacement of [125I]Ac-PACAP27 from human recombinant PAC1 receptor expressed in CHO cells by gamma- counter. Format: cell-based. Background: In a radioligand displacement assay an active substance lowers the binding of a labelled ligand.
Target sequence in this assay (P41586 whole entry): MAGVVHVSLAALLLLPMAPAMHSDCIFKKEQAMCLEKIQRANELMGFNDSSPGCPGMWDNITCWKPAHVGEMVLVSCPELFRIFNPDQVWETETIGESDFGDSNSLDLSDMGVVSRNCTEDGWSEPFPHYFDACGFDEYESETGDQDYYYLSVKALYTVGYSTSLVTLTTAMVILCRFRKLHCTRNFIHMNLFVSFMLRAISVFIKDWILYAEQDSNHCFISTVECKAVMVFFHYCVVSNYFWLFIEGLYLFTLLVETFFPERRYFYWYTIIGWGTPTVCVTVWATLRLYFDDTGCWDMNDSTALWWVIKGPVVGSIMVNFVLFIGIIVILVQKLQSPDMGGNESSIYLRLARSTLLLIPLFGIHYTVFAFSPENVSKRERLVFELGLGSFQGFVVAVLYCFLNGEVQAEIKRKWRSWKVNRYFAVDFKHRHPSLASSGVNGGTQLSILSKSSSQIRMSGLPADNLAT
Test [2] has as its target T1, Pituitary adenylate cyclase-activating polypeptide type I receptor. The experiment in a line: Agonist activity at human recombinant PAC1 receptor expressed in CHO cells assessed as PACAP38-induced calcium mobilization at 1 uM by FLIPR assay. The format is functional, cell-based. Background: Calcium flux is commonly read through the fluorescence of an indicator in the cells.
Target sequence in this assay (P41586 whole entry): as above

Test [3] shares this target. The experiment in a line: Agonist activity at human recombinant PAC1 receptor expressed in CHO cells assessed as PACAP38-induced calcium mobilization at 1 uM by FLIPR assay relative to PACAP38. The format is functional, cell-based.
Target sequence in this assay (P41586 21-468 limits assumed): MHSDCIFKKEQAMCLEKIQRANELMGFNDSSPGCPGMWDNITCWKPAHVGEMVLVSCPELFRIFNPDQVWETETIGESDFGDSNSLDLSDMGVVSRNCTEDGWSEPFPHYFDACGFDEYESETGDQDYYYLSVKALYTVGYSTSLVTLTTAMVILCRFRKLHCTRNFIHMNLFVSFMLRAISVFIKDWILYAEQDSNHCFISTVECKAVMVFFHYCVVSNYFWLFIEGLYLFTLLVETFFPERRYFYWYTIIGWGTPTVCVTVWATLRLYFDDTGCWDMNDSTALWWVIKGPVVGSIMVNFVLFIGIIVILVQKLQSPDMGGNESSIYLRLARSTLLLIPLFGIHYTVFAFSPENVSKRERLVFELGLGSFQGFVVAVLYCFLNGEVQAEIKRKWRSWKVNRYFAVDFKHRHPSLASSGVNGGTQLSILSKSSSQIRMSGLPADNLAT
Test [4] shares this target. The experiment in a line: Agonist activity at human recombinant PAC1 receptor expressed in CHO cells assessed as PACAP38-induced calcium mobilization by FLIPR assay. Format: functional, cell-based. A digest of the protocol:
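CHO cells stably expressing recombinant human PAC1, plated 24 h before assay, loaded with fluo-4 AM for 60 min at 37 °C in the dark, then rinsed into HBSS for 15 min at 37 °C. EC50 and efficacy came from nonlinear regression; 4-10 independent assays in duplicate.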
Target sequence in this assay (P41586 whole entry): as the sequence (P41586 whole entry) above

For test [5] the target is unchanged. The experiment in a line: Agonist activity at human recombinant PAC1 receptor expressed in CHO cells assessed as PACAP38-induced calcium mobilization by FLIPR assay relative to PACAP38. Format: functional, cell-based. A digest of the protocol:
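CHO cells stably expressing recombinant human PAC1, plated 24 h before assay, loaded with fluo-4 AM for 60 min at 37 °C in the dark, then rinsed into HBSS for 15 min at 37 °C. Peptide was added 18 s into a 150 s read (ex 480/em 525 nm), at final concentrations of 1 × 10-12 to 1 × 10^-5 M. Response was normalised to 1 × 10^-5 M PACAP38 on each plate. EC50 and efficacy came from nonlinear regression; 4-10 independent assays in duplicate.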
Target sequence in this assay (P41586 21-468 limits assumed): as the sequence (P41586 21-468 limits assumed) above

Activity calls are given as the source filed them. The calls are words filed in the database; no cut-off is given here. Where a SMILES comes first, the peptide text is derived from it. [ ]: non-standard residue; d: D form. ξ: configuration not given here. ξTiq(1-COOH) = O=C(O)C1NCCc2ccccc21; ξDisc = O=C(O)C1NCc2ccccc21

The IC50 is the concentration at which inhibition is half-maximal. In general, EC50 refers to the midpoint of the concentration-response curve. By Emax is commonly meant the maximal effect, on the per cent scale that the assay sets.

As for `CC[C@H](C)[C@H](NC(=O)CNC(=O)[C@H](CC(=O)O)NC(=O)[C@H](CO)NC(=O)[C@@H](N)Cc1cnc[nH]1)C(=O)N1Cc2ccccc2C1C(=O)N[C@H](C(=O)N[C@@H](CC(=O)O)C(=O)N[C@@H](CO)C(=O)N[C@@H](Cc1ccc(O)cc1)C(=O)N[C@@H](CO)C(=O)N[C@@H](CCCNC(=N)N)C(=O)N[C@@H](Cc1ccc(O)cc1)C(=O)N[C@@H](CCCNC(=N)N)C(=O)N[C@@H](CCCCN)C(=O)N[C@@H](CCC(N)=O)C(=O)N[C@@H](CCSC)C(=O)N[C@@H](C)C(=O)N[C@H](C(=O)N[C@@H](CCCCN)C(=O)N[C@@H](CCCCN)C(=O)N[C@@H](Cc1ccc(O)cc1)C(=O)N[C@@H](CC(C)C)C(=O)N[C@@H](C)C(=O)N[C@@H](C)C(=O)N[C@H](C(=O)N[C@@H](CC(C)C)C(N)=O)C(C)C)C(C)C)[C@@H](C)O` (some centres undefined), in test [1], the half-inhibitory concentration (IC50) worked out at 3590 nM. Moreover, the EC50 entry in test [2] was “Not Active”. In test [3], the Emax result was “inactive”.
For `CC[C@H](C)[C@H](NC(=O)CNC(=O)[C@H](CC(=O)O)NC(=O)[C@H](CO)NC(=O)[C@@H](N)Cc1cnc[nH]1)C(=O)N(C)[C@@H](Cc1ccccc1)C(=O)N[C@H](C(=O)N[C@@H](CC(=O)O)C(=O)N[C@@H](CO)C(=O)N[C@@H](Cc1ccc(O)cc1)C(=O)N[C@@H](CO)C(=O)N[C@@H](CCCNC(=N)N)C(=O)N[C@@H](Cc1ccc(O)cc1)C(=O)N[C@@H](CCCNC(=N)N)C(=O)N[C@@H](CCCCN)C(=O)N[C@@H](CCC(N)=O)C(=O)N[C@@H](CCSC)C(=O)N[C@@H](C)C(=O)N[C@H](C(=O)N[C@@H](CCCCN)C(=O)N[C@@H](CCCCN)C(=O)N[C@@H](Cc1ccc(O)cc1)C(=O)N[C@@H](CC(C)C)C(=O)N[C@@H](C)C(=O)N[C@@H](C)C(=O)N[C@H](C(=O)N[C@@H](CC(C)C)C(=O)NCC(=O)N[C@@H](CCCCN)C(=O)N[C@@H](CCCNC(=N)N)C(=O)N[C@@H](Cc1ccc(O)cc1)C(=O)N[C@@H](CCCCN)C(=O)N[C@@H](CCC(N)=O)C(=O)N[C@@H](CCCNC(=N)N)C(=O)N[C@H](C(=O)N[C@@H](CCCCN)C(=O)N[C@@H](CC(N)=O)C(=O)N[C@@H](CCCCN)C(N)=O)C(C)C)C(C)C)C(C)C)[C@@H](C)O` the same measures were 1280 nM, “Not Active” and “inactive”.
For `CC[C@H](C)[C@H](NC(=O)CNC(=O)[C@H](CC(=O)O)NC(=O)[C@H](CO)NC(=O)[C@@H](N)Cc1cnc[nH]1)C(=O)N1Cc2ccccc2C1C(=O)N[C@H](C(=O)N[C@@H](CC(=O)O)C(=O)N[C@@H](CO)C(=O)N[C@@H](Cc1ccc(O)cc1)C(=O)N[C@@H](CO)C(=O)N[C@@H](CCCNC(=N)N)C(=O)N[C@@H](Cc1ccc(O)cc1)C(=O)N[C@@H](CCCNC(=N)N)C(=O)N[C@@H](CCCCN)C(=O)N[C@@H](CCC(N)=O)C(=O)N[C@@H](CCSC)C(=O)N[C@@H](C)C(=O)N[C@H](C(=O)N[C@@H](CCCCN)C(=O)N[C@@H](CCCCN)C(=O)N[C@@H](Cc1ccc(O)cc1)C(=O)N[C@@H](CC(C)C)C(=O)N[C@@H](C)C(=O)N[C@@H](C)C(=O)N[C@H](C(=O)N[C@@H](CC(C)C)C(=O)NCC(=O)N[C@@H](CCCCN)C(=O)N[C@@H](CCCNC(=N)N)C(=O)N[C@@H](Cc1ccc(O)cc1)C(=O)N[C@@H](CCCCN)C(=O)N[C@@H](CCC(N)=O)C(=O)N[C@@H](CCCNC(=N)N)C(=O)N[C@H](C(=O)N[C@@H](CCCCN)C(=O)N[C@@H](CC(N)=O)C(=O)N[C@@H](CCCCN)C(N)=O)C(C)C)C(C)C)C(C)C)[C@@H](C)O` (some centres undefined) (H-HSDGI[ξDisc]TDSYSRYRKQMAVKKYLAAVLGKRYKQRVKNK-NH2) the same measures were 1750 nM, “Not Active” and “inactive”.
For `CC[C@H](C)[C@H](NC(=O)CNC(=O)[C@H](CC(=O)O)NC(=O)[C@H](CO)NC(=O)[C@@H](N)Cc1cnc[nH]1)C(=O)N1CCc2ccccc2C1C(=O)N[C@H](C(=O)N[C@@H](CC(=O)O)C(=O)N[C@@H](CO)C(=O)N[C@@H](Cc1ccc(O)cc1)C(=O)N[C@@H](CO)C(=O)N[C@@H](CCCNC(=N)N)C(=O)N[C@@H](Cc1ccc(O)cc1)C(=O)N[C@@H](CCCNC(=N)N)C(=O)N[C@@H](CCCCN)C(=O)N[C@@H](CCC(N)=O)C(=O)N[C@@H](CCSC)C(=O)N[C@@H](C)C(=O)N[C@H](C(=O)N[C@@H](CCCCN)C(=O)N[C@@H](CCCCN)C(=O)N[C@@H](Cc1ccc(O)cc1)C(=O)N[C@@H](CC(C)C)C(=O)N[C@@H](C)C(=O)N[C@@H](C)C(=O)N[C@H](C(=O)N[C@@H](CC(C)C)C(N)=O)C(C)C)C(C)C)[C@@H](C)O` (some centres undefined) the same measures were 2590 nM, “Not Active” and “inactive”.
Take `CC[C@H](C)[C@H](NC(=O)CNC(=O)[C@H](CC(=O)O)NC(=O)[C@H](CO)NC(=O)[C@@H](N)Cc1cnc[nH]1)C(=O)N1CCc2ccccc2C1C(=O)N[C@H](C(=O)N[C@@H](CC(=O)O)C(=O)N[C@@H](CO)C(=O)N[C@@H](Cc1ccc(O)cc1)C(=O)N[C@@H](CO)C(=O)N[C@@H](CCCNC(=N)N)C(=O)N[C@@H](Cc1ccc(O)cc1)C(=O)N[C@@H](CCCNC(=N)N)C(=O)N[C@@H](CCCCN)C(=O)N[C@@H](CCC(N)=O)C(=O)N[C@@H](CCSC)C(=O)N[C@@H](C)C(=O)N[C@H](C(=O)N[C@@H](CCCCN)C(=O)N[C@@H](CCCCN)C(=O)N[C@@H](Cc1ccc(O)cc1)C(=O)N[C@@H](CC(C)C)C(=O)N[C@@H](C)C(=O)N[C@@H](C)C(=O)N[C@H](C(=O)N[C@@H](CC(C)C)C(=O)NCC(=O)N[C@@H](CCCCN)C(=O)N[C@@H](CCCNC(=N)N)C(=O)N[C@@H](Cc1ccc(O)cc1)C(=O)N[C@@H](CCCCN)C(=O)N[C@@H](CCC(N)=O)C(=O)N[C@@H](CCCNC(=N)N)C(=O)N[C@H](C(=O)N[C@@H](CCCCN)C(=O)N[C@@H](CC(N)=O)C(=O)N[C@@H](CCCCN)C(N)=O)C(C)C)C(C)C)C(C)C)[C@@H](C)O` (some centres undefined) (H-HSDGI[ξTiq(1-COOH)]TDSYSRYRKQMAVKKYLAAVLGKRYKQRVKNK-NH2): the IC50 in test [1] is 1550 nM. Moreover, in test [2], the EC50 result is “Not Active”. Moreover, the Emax entry in test [3] was “inactive”.
For `CC[C@H](C)[C@H](NC(=O)CNC(=O)[C@H](CC(=O)O)NC(=O)[C@H](CO)NC(=O)[C@@H](N)Cc1cnc[nH]1)C(=O)N[C@H](Cc1ccccc1)C(=O)N[C@H](C(=O)N[C@@H](CC(=O)O)C(=O)N[C@@H](CO)C(=O)N[C@@H](Cc1ccc(O)cc1)C(=O)N[C@@H](CO)C(=O)N[C@@H](CCCNC(=N)N)C(=O)N[C@@H](Cc1ccc(O)cc1)C(=O)N[C@@H](CCCNC(=N)N)C(=O)N[C@@H](CCCCN)C(=O)N[C@@H](CCC(N)=O)C(=O)N[C@@H](CCSC)C(=O)N[C@@H](C)C(=O)N[C@H](C(=O)N[C@@H](CCCCN)C(=O)N[C@@H](CCCCN)C(=O)N[C@@H](Cc1ccc(O)cc1)C(=O)N[C@@H](CC(C)C)C(=O)N[C@@H](C)C(=O)N[C@@H](C)C(=O)N[C@H](C(=O)N[C@@H](CC(C)C)C(=O)NCC(=O)N[C@@H](CCCCN)C(=O)N[C@@H](CCCNC(=N)N)C(=O)N[C@@H](Cc1ccc(O)cc1)C(=O)N[C@@H](CCCCN)C(=O)N[C@@H](CCC(N)=O)C(=O)N[C@@H](CCCNC(=N)N)C(=O)N[C@H](C(=O)N[C@@H](CCCCN)C(=O)N[C@@H](CC(N)=O)C(=O)N[C@@H](CCCCN)C(N)=O)C(C)C)C(C)C)C(C)C)[C@@H](C)O`, in test [1], the IC50 was 951 nM. In addition, the half-maximal effective concentration (EC50) in test [4] is 1840 nM. The Emax in test [5] was found to be 93.2%.
The matching figures for `CC[C@H](C)[C@H](NC(=O)CNC(=O)[C@H](CCC(=O)O)NC(=O)[C@H](CO)NC(=O)[C@@H](N)Cc1cnc[nH]1)C(=O)N[C@@H](Cc1ccccc1)C(=O)N[C@H](C(=O)N[C@@H](CC(=O)O)C(=O)N[C@@H](CO)C(=O)N[C@@H](Cc1ccc(O)cc1)C(=O)N[C@@H](CO)C(=O)N[C@@H](CCCNC(=N)N)C(=O)N[C@@H](Cc1ccc(O)cc1)C(=O)N[C@@H](CCCNC(=N)N)C(=O)N[C@@H](CCCCN)C(=O)N[C@@H](CCC(N)=O)C(=O)N[C@@H](CCSC)C(=O)N[C@@H](C)C(=O)N[C@H](C(=O)N[C@@H](CCCCN)C(=O)N[C@@H](CCCCN)C(=O)N[C@@H](Cc1ccc(O)cc1)C(=O)N[C@@H](CC(C)C)C(=O)N[C@@H](C)C(=O)N[C@@H](C)C(=O)N[C@H](C(=O)N[C@@H](CC(C)C)C(=O)NCC(=O)N[C@@H](CCCCN)C(=O)N[C@@H](CCCNC(=N)N)C(=O)N[C@@H](Cc1ccc(O)cc1)C(=O)N[C@@H](CCCCN)C(=O)N[C@@H](CCC(N)=O)C(=O)N[C@@H](CCCNC(=N)N)C(=O)N[C@H](C(=O)N[C@@H](CCCCN)C(=O)N[C@@H](CC(N)=O)C(=O)N[C@@H](CCCCN)C(N)=O)C(C)C)C(C)C)C(C)C)[C@@H](C)O` (H-HSEGIFTDSYSRYRKQMAVKKYLAAVLGKRYKQRVKNK-NH2): 7 nM, 1.5 nM and 87.6%.
For `CC[C@H](C)[C@H](NC(=O)CNC(=O)[C@H](CC(=O)O)NC(=O)[C@@H]1CCCN1C(=O)[C@@H](N)Cc1cnc[nH]1)C(=O)N[C@@H](Cc1ccccc1)C(=O)N[C@H](C(=O)N[C@@H](CC(=O)O)C(=O)N[C@@H](CO)C(=O)N[C@@H](Cc1ccc(O)cc1)C(=O)N[C@@H](CO)C(=O)N[C@@H](CCCNC(=N)N)C(=O)N[C@@H](Cc1ccc(O)cc1)C(=O)N[C@@H](CCCNC(=N)N)C(=O)N[C@@H](CCCCN)C(=O)N[C@@H](CCC(N)=O)C(=O)N[C@@H](CCSC)C(=O)N[C@@H](C)C(=O)N[C@H](C(=O)N[C@@H](CCCCN)C(=O)N[C@@H](CCCCN)C(=O)N[C@@H](Cc1ccc(O)cc1)C(=O)N[C@@H](CC(C)C)C(=O)N[C@@H](C)C(=O)N[C@@H](C)C(=O)N[C@H](C(=O)N[C@@H](CC(C)C)C(N)=O)C(C)C)C(C)C)[C@@H](C)O` the same measures were 7.8 nM, 7.4 nM and 94.2%.

(Values after ChEMBL document CHEMBL1138520, “Molecular and conformational determinants of pituitary adenylate cyclase-activating polypeptide (PACAP) for activation of the PAC1 receptor” (J Med Chem, 2009).)
